From ChEMBL document CHEMBL4842367, “Strategies toward Discovery of Potent and Orally Bioavailable Proteolysis Targeting Chimera Degraders of Androgen Receptor for the Treatment of Prostate Cancer” (J Med Chem, 2021)
Activity calls are given as the source filed them. The rule behind the calls is not given here.

Key:
[1] = molecular target: Protein cereblon/Androgen receptor (Homo sapiens, UniProt P10275+Q96SW2); assay: Protac activity at CRBN/AR in human VCaP cells assessed as induction of AR degradation measured after 24 hrs by western blot analysis
Chain of Protein cereblon/Androgen receptor (P10275 whole entry): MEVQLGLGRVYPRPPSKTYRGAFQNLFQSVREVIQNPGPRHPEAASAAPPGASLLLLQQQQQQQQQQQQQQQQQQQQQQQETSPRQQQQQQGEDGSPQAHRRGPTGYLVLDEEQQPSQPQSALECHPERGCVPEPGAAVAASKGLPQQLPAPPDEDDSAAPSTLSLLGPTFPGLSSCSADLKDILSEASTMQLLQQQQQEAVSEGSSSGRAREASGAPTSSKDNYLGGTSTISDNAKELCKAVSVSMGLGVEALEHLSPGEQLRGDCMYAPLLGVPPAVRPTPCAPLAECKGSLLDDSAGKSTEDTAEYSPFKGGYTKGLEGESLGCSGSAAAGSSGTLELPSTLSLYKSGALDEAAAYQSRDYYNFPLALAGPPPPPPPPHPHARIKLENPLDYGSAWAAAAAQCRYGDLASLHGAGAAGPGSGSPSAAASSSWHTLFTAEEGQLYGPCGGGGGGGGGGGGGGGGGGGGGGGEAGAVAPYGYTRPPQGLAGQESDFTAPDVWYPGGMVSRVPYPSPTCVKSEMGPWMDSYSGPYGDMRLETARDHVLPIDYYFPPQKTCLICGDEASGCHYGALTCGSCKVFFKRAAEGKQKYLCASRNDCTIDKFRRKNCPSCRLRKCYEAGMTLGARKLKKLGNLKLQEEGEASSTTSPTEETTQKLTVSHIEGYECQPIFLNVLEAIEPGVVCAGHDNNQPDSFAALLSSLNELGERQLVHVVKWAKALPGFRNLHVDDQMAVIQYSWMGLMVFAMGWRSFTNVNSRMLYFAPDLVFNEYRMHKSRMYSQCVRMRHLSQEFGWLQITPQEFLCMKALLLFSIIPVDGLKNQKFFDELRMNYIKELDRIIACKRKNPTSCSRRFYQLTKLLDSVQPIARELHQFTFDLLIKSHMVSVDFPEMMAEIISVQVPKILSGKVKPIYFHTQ
Chain of Protein cereblon/Androgen receptor (Q96SW2 whole entry): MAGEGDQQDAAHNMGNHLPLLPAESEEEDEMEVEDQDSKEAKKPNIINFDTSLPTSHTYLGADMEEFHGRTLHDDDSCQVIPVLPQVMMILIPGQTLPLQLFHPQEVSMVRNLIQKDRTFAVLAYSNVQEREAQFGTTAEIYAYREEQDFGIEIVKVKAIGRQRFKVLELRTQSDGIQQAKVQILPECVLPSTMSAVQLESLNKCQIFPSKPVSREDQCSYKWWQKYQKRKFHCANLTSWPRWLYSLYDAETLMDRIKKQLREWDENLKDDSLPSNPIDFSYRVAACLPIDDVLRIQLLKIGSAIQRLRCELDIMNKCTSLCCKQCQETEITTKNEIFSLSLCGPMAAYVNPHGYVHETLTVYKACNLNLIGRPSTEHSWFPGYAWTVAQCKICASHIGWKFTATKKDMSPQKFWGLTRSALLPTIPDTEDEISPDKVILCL

[2] = Half life in ICR mouse at 1 mg/kg, iv measured up to 24 hrs by LC-MS/MS analysis; type: ADME, organism-based; details: in vivo
In short: (§1)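 Male ICR mice received a single tail-vein IV bolus in 5% DMSO/10% solutol/85% saline at 5 mL/kg. Blood was taken at 0.083, 0.25, 0.5, 1, 2, 4, 6, 8 and 24 h, with n = 3 per time point and each mouse sampled once. Plasma supernatant was diluted three times with water and analysed by LC-MS/MS, and terminal T1/2 was derived noncompartmentally.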

[3] = Tmax in ICR mouse at 3 mg/kg, po measured up to 24 hrs by LC-MS/MS analysis; type: ADME, organism-based; details: in vivo
In short: (§2)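 Male ICR mice, single oral gavage (3 or 5 mg/kg) in 5% DMSO/10% solutol/85% saline, three mice per group. Separate IV tail-vein bolus group (1 or 2 mg/kg) in the same vehicle. Blood sampled at 0.083–24 h, one sample per mouse, plasma diluted threefold and analysed by LC–MS/MS; noncompartmental parameters.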

[4] = Oral bioavailability in ICR mouse at 3 mg/kg measured up to 24 hrs by LC-MS/MS analysis; type: ADME, organism-based; details: in vivo; in short: as §2
[5] = test system: VCaP; assay: Growth inhibition of human VCaP cells assessed as cell viability measured after 4 days in presence of R1881 by WST-8 assay; type: functional, cell-based; details: 96 h
In short: (§3)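 LNCaP and VCaP cells exposed to compounds for 4 days in charcoal-stripped medium containing 0.1 nM R1881; viability read by WST-8 assay.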

[6] = test system: LNCaP; assay: Growth inhibition of human LNCaP cells assessed as cell viability measured after 4 days in presence of R1881 by WST-8 assay; type: functional, cell-based; details: 96 h; in short: as §3
[7] = Tmax in ICR mouse at 5 mg/kg, po measured up to 24 hrs by LC-MS/MS analysis; type: ADME, organism-based; details: in vivo; in short: as §2
[8] = Oral bioavailability in ICR mouse at 5 mg/kg measured up to 24 hrs by LC-MS/MS analysis; type: ADME, organism-based; details: in vivo; in short: as §2
[9] = test system: Mus musculus; assay: Reduction in AR protein level in tumor of human VCaP cells xenografted in SCID mouse at 20 mg/kg, po single dose measured after 24 hrs by Western blot analysis; type: functional, organism-based
In short: (§4)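 SCID mice bearing VCaP xenografts given one oral dose of 20 mg/kg; tumors harvested at 6 and 24 h after dosing and AR protein measured by Western blot with GAPDH loading control.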

[10] = test system: Mus musculus; assay: Reduction in AR protein level in tumor of human VCaP cells xenografted in SCID mouse at 20 mg/kg, po single dose measured after 6 hrs by Western blot analysis; type: functional, organism-based; in short: as §4
[11] = Plasma concentration in human VCaP cells xenografted in SCID mouse at 20 mg/kg, po single dose measured after 6 hrs by LC-MS/MS analysis; type: ADME, organism-based
In short: (§5)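 Single oral gavage, 20 mg/kg in 100% PEG200, to male SCID mice bearing one VCaP tumor each (about 200 mm³). Plasma and tumor taken at 6 and 24 h, three mice per time point. Tumors frozen, ground in liquid nitrogen, homogenized in water/acetonitrile 4:1, precipitated with cold acetonitrile; analysis by positive-ion MRM LC–MS/MS.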

[12] = Plasma concentration in human VCaP cells xenografted in SCID mouse at 20 mg/kg, po single dose measured after 24 hrs by LC-MS/MS analysis; type: ADME, organism-based; in short: as §5
[13] = Drug uptake in human VCaP cells xenografted in SCID mouse tumor tissue at 20 mg/kg, po single dose measured after 6 hrs by LC-MS/MS analysis; type: ADME, organism-based, Neoplasm; details: in vivo; in short: as §5
[14] = Drug uptake in human VCaP cells xenografted in SCID mouse tumor tissue at 20 mg/kg, po single dose measured after 24 hrs by LC-MS/MS analysis; type: ADME, organism-based, Neoplasm; details: in vivo
In short: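 Male CB17 SCID mice carried subcutaneous VCaP xenografts, implanted as 5 × 10⁶ cells in Matrigel, grown to about 200 mm³. Mice received a single oral gavage of 20 mg/kg in 100% PEG200. Tumors were collected at 6 and 24 h, three mice per time point, and frozen. They were homogenized in water/acetonitrile 4:1, protein-precipitated with cold acetonitrile, and assayed by LC-MS/MS (positive-ion MRM). Values are mean ± SD.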

[15] = Half life in ICR mouse at 2 mg/kg, iv measured up to 24 hrs by LC-MS/MS analysis; type: ADME, organism-based; details: in vivo; in short: as §1
[16] = test system: VCaP; assay: Antitumor activity against human VCaP cells xenografted in SCID mouse assessed as tumor growth inhibition at 40 mg/kg, po measured on day 21 relative to control; type: functional; details: 504 h, read-out: TGI
In short: (§6)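 Male CB17 SCID mice implanted s.c. with 5 × 10⁶ VCaP cells in Matrigel; at average tumor volume 150 mm³, size-matched and randomized, seven per group. Oral gavage daily for 21 days in 100% PEG200. Tumors measured 2–3 times weekly, volume = length × width²/2; TGI (%) = (Vc − Vt)/(Vc − Vo) × 100 using group medians at start and end.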

[17] = test system: VCaP; assay: Suppression of PSA gene expression in human VCaP cells assessed as mRNA level treated for 24 hrs by qRT-PCR analysis; type: functional, cell-based; details: dose 1-1000 nM
In short: (§7)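 VCaP and LNCaP cells treated 24 h; PSA (KLK3) and TMPRSS2 mRNA quantified by TaqMan qRT-PCR, comparative CT method relative to GAPDH and then vehicle control.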

[18] = test system: VCaP; assay: Suppression of TMPRSS2 gene expression in human VCaP cells assessed as mRNA level treated for 24 hrs by qRT-PCR analysis; type: functional, cell-based; details: dose 1-1000 nM; in short: as §7
[19] = test system: LNCaP; assay: Suppression of PSA gene expression in human LNCaP cells assessed as mRNA level treated for 24 hrs by qRT-PCR analysis; type: functional, cell-based; details: dose 1-1000 nM; in short: as §7
[20] = test system: LNCaP; assay: Suppression of TMPRSS2 gene expression in human LNCaP cells assessed as mRNA level treated for 24 hrs by qRT-PCR analysis; type: functional, cell-based; details: dose 1-1000 nM; in short: as §7
[21] = test system: Mus musculus; assay: Reduction in AR protein level in human VCaP cells xenografted in SCID mouse tumor tissue at 10 mg/kg, po for 3 days measured after 3 to 24 hrs of treatment by Western blot analysis; type: functional, organism-based; details: time 3.0 day
In short: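 SCID mice with VCaP xenografts gavaged 10 mg/kg daily for 3 days; tumors collected at 3, 6 and 24 h after the last dose for Western blot of AR, GAPDH as loading control.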

[22] = Reduction in PSA gene expression in human VCaP cells xenografted in SCID mouse tumor tissue assessed as reduction in mRNA level at 10 mg/kg, po for 3 days measured after 3 hrs of treatment by […]; type: functional; details: 72 h, time 3 day
In short: (§8)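 VCaP xenograft-bearing SCID mice dosed orally at 10 mg/kg daily for 3 days; tumors taken 3 h after the last dose. PSA, TMPRSS2 and FKBP5 mRNA measured by TaqMan qRT-PCR, comparative CT normalized to GAPDH and to vehicle control.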

[23] = Reduction in TMPRSS2 gene expression in human VCaP cells xenografted in SCID mouse tumor tissue assessed as reduction in mRNA level at 10 mg/kg, po for 3 days measured after 3 hrs of treatment by […]; type: functional; details: 72 h, time 3 day; in short: as §8
[24] = Reduction in FKBPS gene expression in human VCaP cells xenografted in SCID mouse tumor tissue assessed as reduction in mRNA level at 10 mg/kg, po for 3 days measured after 3 hrs of treatment by […]; type: functional; details: 72 h, time 3 day; in short: as §8
[25] = test system: VCaP; assay: Antitumor activity against human VCaP cells xenografted in SCID mouse assessed as tumor growth inhibition at 10 mg/kg, po measured on day 21 relative to control; type: functional; details: 504 h, read-out: TGI; in short: as §6
[26] = test system: VCaP; assay: Antitumor activity against human VCaP cells xenografted in SCID mouse assessed as tumor growth inhibition at 20 mg/kg, po measured on day 21 relative to control; type: functional; details: 504 h, read-out: TGI; in short: as §6
[27] = Toxicity in SCID mouse xenografted with human VCaP cells assessed as weight loss at 40 mg/kg, po measured on day 21; type: organism-based; details: in vivo
In short: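 Male CB17 SCID mice bearing s.c. VCaP xenografts, randomized at about 150 mm³ (seven per group), gavaged daily for 21 days in 100% PEG200; body weights recorded 2–3 times per week to follow maximum weight loss.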

CC1(C)[C@H](NC(=O)c2ccc(N3CCC(CN4CCN(c5ccc6c(c5)C(=O)N(C5CCC(=O)NC5=O)C6=O)CC4)CC3)cc2)C(C)(C)[C@H]1Oc1ccc(C#N)c(Cl)c1 (stereo partly drawn)
EC50 [1]: 0.4 nM | t1/2 [2]: 25.5 h | Tmax [3]: 4.7 h | F [4]: 33%

CC1(C)[C@H](NC(=O)c2ccc(N3CCC(N4CCN(c5ccc6c(c5)C(=O)N(C5CCC(=O)NC5=O)C6=O)CC4)CC3)cc2)C(C)(C)[C@H]1Oc1ccc(C#N)c(Cl)c1 (stereo partly drawn)
EC50 [1]: 0.1 nM | t1/2 [2]: 21 h | Tmax [3]: 6 h | F [4]: 24%

CN1CCN(c2ccc(C(=O)N[C@H]3C(C)(C)[C@H](Oc4ccc(C#N)c(Cl)c4)C3(C)C)cc2)CC1
IC50 [5]: 49 nM | IC50 [6]: 81 nM

CC1(C)[C@H](NC(=O)c2ccc(N3CCN(C4CCN(c5ccc6c(c5)C(=O)N(C5CCC(=O)NC5=O)C6=O)CC4)CC3)cc2)C(C)(C)[C@H]1Oc1ccc(C#N)c(Cl)c1 (stereo partly drawn)
Tmax [7]: 4 h | EC50 [1]: 0.8 nM | F [8]: 37% | Activity [9]: Active | Activity [10]: Active | concentration at 6 h [11]: 803 ng/mL | concentration at 24 h [12]: 776 ng/mL | Drug uptake [13]: 315 ng/kg | Drug uptake [14]: 685 ng/g

CC1(C)[C@H](NC(=O)c2ccc(N3CCN(CC4CN(c5ccc6c(c5)C(=O)N(C5CCC(=O)NC5=O)C6=O)C4)CC3)cc2)C(C)(C)[C@H]1Oc1ccc(C#N)c(Cl)c1 (stereo partly drawn)
Tmax [7]: 4 h | EC50 [1]: 0.2 nM | t1/2 [15]: 17.8 h | F [8]: 75% | Activity [9]: Active | concentration at 6 h [11]: 1360 ng/mL | concentration at 24 h [12]: 1670 ng/mL | Drug uptake [13]: 718 ng/g | Drug uptake [14]: 1740 ng/g

CNC(=O)c1ccc(N2C(=S)N(c3ccc(C#N)c(C(F)(F)F)c3)C(=O)C2(C)C)cc1F [ENZALUTAMIDE]
inhibition in vivo at 40 mg/kg [16]: 39%

CN1C(=O)CCC(N2C(=O)c3ccc(N4CCC(CN5CCN(c6ccc(C(=O)N[C@H]7C(C)(C)[C@H](Oc8ccc(C#N)c(Cl)c8)C7(C)C)cc6)CC5)CC4)cc3C2=O)C1=O (stereo partly drawn)
IC50 [5]: 783 nM | IC50 [6]: 237 nM

CC1(C)[C@H](NC(=O)c2ccc(N3CCN(CC4CCN(c5ccc6c(c5)C(=O)N(C5CCC(=O)NC5=O)C6=O)CC4)CC3)cc2)C(C)(C)[C@H]1Oc1ccc(C#N)c(Cl)c1 (stereo partly drawn)
Tmax [7]: 4.7 h | EC50 [1]: 0.3 nM | IC50 [5]: 4 nM | IC50 [6]: 5 nM | Activity [17]: Dose-Dependent Effect | Activity [18]: Dose-Dependent Effect | Activity [19]: Dose-Dependent Effect | Activity [20]: Dose-Dependent Effect | F [8]: 67% | Activity [9]: Active | concentration at 6 h [11]: 1510 ng/mL | concentration at 24 h [12]: 1660 ng/mL | Drug uptake [13]: 635 ng/g | Drug uptake [14]: 1510 ng/g | Activity [21]: Active | inhibition in vivo at 10 mg/kg [22]: > 50% | inhibition in vivo at 10 mg/kg [23]: > 50% | inhibition in vivo at 10 mg/kg [24]: > 50% | inhibition in vivo at 40 mg/kg [16]: 63% | inhibition in vivo at 10 mg/kg [25]: 46% | inhibition in vivo at 20 mg/kg [26]: 69% | Activity [27]: ≤ 5%
